Results from publication PMC7818638 (ACS Omega, 2021).
In brackets after ≈: the same amount, converted by molar mass.

Columns and labels:
HepG2 = assay: Antiproliferative; format: cell-based; settings: Homo sapiens, HepG2, read-out: HepG2 IC50 ± SD
Method in brief: (§1)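 Test compounds are screened by MTT assay against human hepatoblastoma HepG2 cells and murine BALB/3T3 fibroblasts, with doxorubicin as the reference drug. Dose–response curves are plotted from the results. IC50 is taken as the concentration needed to kill half the cell population. Values are the mean of three independent experiments.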

[1] = system: BALB/3T3 (murine fibroblast); assay: Cytotoxicity toward normal cell line BALB/3T3, MTT assay; format: cell-based; settings: for toxicity on the normal cell line (BALAB/3T3): statement in words; for IC50: Mus musculus, BALB/3T3, read-out: BALAB/3T3 IC50 ± SD
Method in brief: as §1

Structure (SMILES) | IC50 (HepG2) [µg/mL] | toxicity on the normal cell line (BALAB/3T3) [1] | IC50 [1] [µg/mL]
Cc1c(-c2cc(-c3ccccc3)c(C#N)c(N)n2)nnn1-c1ccc(Br)cc1 [Compound 3, 2-Amino-6-(1-(4-bromophenyl)-5-methyl-1H-1,2,3-triazol-4-yl)-4-phenylnicotinonitrile] | 17.2 ± 0.83 (≈ 40 µM) | – | –
COc1cc(-c2cc(-c3nnn(-c4ccc(Br)cc4)c3C)nc(N)c2C#N)ccc1O [Compound 8, 2-Amino-6-(1-(4-bromophenyl)-5-methyl-1H-1,2,3-triazol-4-yl)-4-(4-hydroxy-3-methoxyphenyl)nicotinonitrile] | 9.65 ± 0.37 (≈ 20.2 µM) | – | –
Cc1c(-c2cc(-c3ccco3)c(C#N)c(N)n2)nnn1-c1ccc(Br)cc1 [Compound 9, 2-Amino-6-(1-(4-bromophenyl)-5-methyl-1H-1,2,3-triazol-4-yl)-4-(furan-2-yl)nicotinonitrile] | 11.15 ± 0.01 (≈ 26.5 µM) | – | –
CCOC(=O)c1c(-c2ccco2)cc(-c2nnn(-c3ccc(Br)cc3)c2C)nc1N [Compound 16, Ethyl 2-Amino-6-(1-(4-bromophenyl)-5-methyl-1H-1,2,3-triazol-4-yl)-4-(furan-2-yl)nicotinate] | 13.24 ± 0.12 (≈ 28.3 µM) | – | –
COc1cccc2c1C(=O)c1c(O)c3c(c(O)c1C2=O)C[C@@](O)(C(=O)CO)C[C@@H]3O[C@H]1C[C@H](N)[C@H](O)[C@H](C)O1 [doxorubicin, reference compound] | 3.56 ± 0.46 (≈ 6.55 µM) | – | –

Second part, led by results:

IC50 (HepG2) [µg/mL] | Structure (SMILES) | toxicity on the normal cell line (BALAB/3T3) [1] | IC50 [1] [µg/mL]
0.64 ± 0.14 (≈ 0.873 µM) | Cc1c(-c2cc(-c3cn(-c4ccccc4)nc3-c3nnn(-c4ccc(Br)cc4)c3C)c(C#N)c(N)n2)nnn1-c1ccc(Br)cc1 [Compound 6, 2-Amino-6-(1-(4-bromophenyl)-5-methyl-1H-1,2,3-triazol-4-yl)-4-(3-(1-(4-bromophenyl)-5-methyl-1H-1,2,3-triazol-4-yl)-1-phenyl-1H-pyrazol-4-yl)nicotinonitrile] | no toxicity | –
1.08 ± 0.94 (≈ 1.54 µM) | Cc1c(-c2cc(-c3cn(-c4ccccc4)nc3-c3nnn(-c4cccc([N+](=O)[O-])c4)c3C)c(C#N)c(N)n2)nnn1-c1ccc(Br)cc1 [Compound 7, 2-Amino-6-(1-(4-bromophenyl)-5-methyl-1H-1,2,3-triazol-4-yl)-4-(3-(5-methyl-1-(3-nitrophenyl)-1H-1,2,3-triazol-4-yl)-1-phenyl-1H-pyrazol-4-yl)nicotinonitrile] | no toxicity | –
23.2 ± 0.45 (≈ 48.6 µM) | CCOC(=O)c1c(-c2ccccc2)cc(-c2nnn(-c3ccc(Br)cc3)c2C)nc1N [Compound 10, Ethyl 2-Amino-6-(1-(4-bromophenyl)-5-methyl-1H-1,2,3-triazol-4-yl)-4-phenylnicotinate] | – | 76.72 ± 0.24 (≈ 160 µM)
16.7 ± 0.83 (≈ 32.8 µM) | CCOC(=O)c1c(-c2ccc(OC)cc2)cc(-c2nnn(-c3ccc(Br)cc3)c2C)nc1N [Compound 11, Ethyl 2-Amino-6-(1-(4-bromophenyl)-5-methyl-1H-1,2,3-triazol-4-yl)-4-(4-methoxyphenyl)nicotinate] | – | –
6.24 ± 0.71 (≈ 8 µM) | CCOC(=O)c1c(-c2cn(-c3ccccc3)nc2-c2nnn(-c3ccc(Br)cc3)c2C)cc(-c2nnn(-c3ccc(Br)cc3)c2C)nc1N [Compound 13, Ethyl 2-Amino-6-(1-(4-bromophenyl)-5-methyl-1H-1,2,3-triazol-4-yl)-4-(3-(1-(4-bromophenyl)-5-methyl-1H-1,2,3-triazol-4-yl)-1-phenyl-1H-pyrazol-4-yl)nicotinate] | – | 61.24 ± 0.21 (≈ 78.5 µM)
9.54 ± 0.05 (≈ 12.8 µM) | CCOC(=O)c1c(-c2cn(-c3ccccc3)nc2-c2nnn(-c3cccc([N+](=O)[O-])c3)c2C)cc(-c2nnn(-c3ccc(Br)cc3)c2C)nc1N [Compound 14, Ethyl 2-Amino-6-(1-(4-bromophenyl)-5-methyl-1H-1,2,3-triazol-4-yl)-4-(3-(5-methyl-1-(3-nitrophenyl)-1H-1,2,3-triazol-4-yl)-1-phenyl-1H-pyrazol-4-yl)nicotinate] | – | –
11.3 ± 0.95 (≈ 21.6 µM) | CCOC(=O)c1c(-c2ccc(O)c(OC)c2)cc(-c2nnn(-c3ccc(Br)cc3)c2C)nc1N [Compound 15, Ethyl 2-Amino-6-(1-(4-bromophenyl)-5-methyl-1H-1,2,3-triazol-4-yl)-4-(4-hydroxy-3-methoxyphenyl)nicotinate] | – | 18.3 ± 1.81 (≈ 35 µM)
